Measurements: ChEMBL document CHEMBL4406820, “Novel reverse thia-analogs of fosmidomycin: Synthesis and antiplasmodial activity” (Eur J Med Chem, 2019)

Assays:
Pseudomonas aeruginosa = assay: Antimicrobial activity against Pseudomonas aeruginosa ATCC 27853 incubated for 18 hrs by microbroth dilution assay; type: functional; conditions: ATCC 27853, 18 h
HeLa = assay: Cytotoxicity against human HeLa cells assessed as reduction in cell viability incubated for 24 hrs by neutral red assay; type: cell-based
Method in brief: (§1)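 Cytotoxicity on HeLa monolayers quantified spectrophotometrically, given as the mean of two independent double determinations. SI is HeLa IC50 divided by the P. falciparum 3D7 IC50.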

Klebsiella pneumoniae [1] = assay: Antimicrobial activity against Klebsiella pneumoniae ATCC 13883 incubated for 18 hrs by microbroth dilution assay; type: functional; conditions: ATCC 13883, 18 h
Escherichia coli [2] = assay: Antimicrobial activity against Escherichia coli ATCC 25922 incubated for 18 hrs by microbroth dilution assay; type: functional; conditions: ATCC 25922, 18 h
[3] = target: T1, 1-deoxy-D-xylulose 5-phosphate reductoisomerase (Mycobacterium tuberculosis, UniProt P9WNS1); assay: Inhibition of recombinant Mycobacterium tuberculosis IspC expressed in Escherichia coli M15 using 1-deoxy-D-xylulose 5-phosphate as substrate by photometric assay
T1 sequence (P9WNS1 whole entry): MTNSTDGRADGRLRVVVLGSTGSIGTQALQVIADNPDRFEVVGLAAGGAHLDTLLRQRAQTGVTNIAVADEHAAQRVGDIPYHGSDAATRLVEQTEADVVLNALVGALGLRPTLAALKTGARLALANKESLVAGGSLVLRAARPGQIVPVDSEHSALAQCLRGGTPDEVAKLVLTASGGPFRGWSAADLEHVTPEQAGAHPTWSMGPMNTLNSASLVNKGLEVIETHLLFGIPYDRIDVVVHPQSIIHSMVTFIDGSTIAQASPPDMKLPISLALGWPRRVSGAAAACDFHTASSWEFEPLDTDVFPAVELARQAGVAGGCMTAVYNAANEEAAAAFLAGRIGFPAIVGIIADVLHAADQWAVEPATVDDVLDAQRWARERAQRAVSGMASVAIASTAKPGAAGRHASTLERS

[4] = target: T2, 1-deoxy-D-xylulose 5-phosphate reductoisomerase, apicoplastic (Plasmodium falciparum (isolate 3D7), UniProt Q8IKG4); assay: Inhibition of recombinant Plasmodium falciparum IspC expressed in Escherichia coli using 1-deoxy-D-xylulose 5-phosphate as substrate by photometric assay
T2 sequence (Q8IKG4 whole entry): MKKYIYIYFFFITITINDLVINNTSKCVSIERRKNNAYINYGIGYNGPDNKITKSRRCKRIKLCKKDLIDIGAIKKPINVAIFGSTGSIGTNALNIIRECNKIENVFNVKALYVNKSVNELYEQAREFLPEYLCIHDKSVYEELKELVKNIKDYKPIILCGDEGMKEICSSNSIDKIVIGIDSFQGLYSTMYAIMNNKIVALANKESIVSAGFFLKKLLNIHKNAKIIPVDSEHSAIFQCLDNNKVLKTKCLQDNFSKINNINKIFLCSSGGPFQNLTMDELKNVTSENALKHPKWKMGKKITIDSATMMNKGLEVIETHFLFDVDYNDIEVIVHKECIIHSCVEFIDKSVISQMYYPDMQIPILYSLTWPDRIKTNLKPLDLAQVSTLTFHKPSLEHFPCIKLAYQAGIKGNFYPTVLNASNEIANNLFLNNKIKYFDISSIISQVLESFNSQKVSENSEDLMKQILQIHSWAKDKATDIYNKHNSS
Method in brief: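 P. falciparum IspC expressed in E. coli. Reaction mix: 100 mM Tris-HCl pH 7.6, 5 mM MnCl2, 5 mM DTT, 0.5 mM NADPH, 0.02 U enzyme. Inhibitor tested as a 1:3 series from 200 to 0.003 µM. Started with 0.5 mM DXP; read at 340 nm, room temperature. IC50 calculated from at least eight data points; generally two to three independent determinations.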

Acinetobacter baumannii [5] = assay: Antimicrobial activity against Acinetobacter baumannii ATCC BAA 1605 incubated for 18 hrs by microbroth dilution assay; type: functional; conditions: ATCC BAA 1605, 18 h
Acinetobacter baumannii [6] = assay: Antimicrobial activity against Acinetobacter baumannii ATCC BAA747 incubated for 18 hrs by microbroth dilution assay; type: functional; conditions: ATCC BAA747, 18 h
[7] = target: T3, 1-deoxy-D-xylulose 5-phosphate reductoisomerase (Escherichia coli, UniProt W8T2T2); assay: Inhibition of recombinant Escherichia coli IspC expressed in Escherichia coli M15 using 1-deoxy-D-xylulose 5-phosphate as substrate by photometric assay
T3 sequence (W8T2T2 whole entry): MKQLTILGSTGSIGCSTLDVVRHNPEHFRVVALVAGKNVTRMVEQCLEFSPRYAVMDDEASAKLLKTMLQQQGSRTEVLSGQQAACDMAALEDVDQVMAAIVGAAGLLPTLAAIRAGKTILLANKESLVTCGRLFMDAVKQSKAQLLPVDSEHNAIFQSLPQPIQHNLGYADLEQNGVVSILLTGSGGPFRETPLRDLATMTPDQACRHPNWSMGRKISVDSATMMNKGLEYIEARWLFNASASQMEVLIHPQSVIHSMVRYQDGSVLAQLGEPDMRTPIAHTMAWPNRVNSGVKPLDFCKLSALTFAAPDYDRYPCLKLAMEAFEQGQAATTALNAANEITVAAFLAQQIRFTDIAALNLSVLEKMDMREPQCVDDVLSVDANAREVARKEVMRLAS
Method in brief: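 E. coli IspC, His-tagged, expressed in E. coli M15 pREP4 (IPTG 1 mM, 36 h at 20 °C) and purified by Ni2+-chelate chromatography to about 95% purity. Reaction mix: 100 mM Tris-HCl pH 7.6, 5 mM MnCl2, 5 mM DTT, 0.5 mM NADPH, 0.02 U enzyme. Inhibitor tested as a 1:3 series from 200 to 0.003 µM. Started with 0.5 mM DXP; NADPH consumption read at 340 nm, room temperature. IC50 fitted from at least eight points.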

[8] = system: Mycobacterium tuberculosis; assay: Antimycobacterial activity against Mycobacterium tuberculosis H37Rv incubated for 5 days by resazurin dye based assay; type: functional; conditions: 120 h
Klebsiella pneumoniae [9] = assay: Antimicrobial activity against Klebsiella pneumoniae ATCC 700603 incubated for 18 hrs by microbroth dilution assay; type: functional; conditions: ATCC 700603, 18 h
Plasmodium falciparum [10] = assay: Antimalarial activity against asexual blood stages of Plasmodium falciparum 3D7 infected in human erythrocytes incubated for 3 days by ELISA; type: functional, organism-based; conditions: 3D7, 72 h
Method in brief: (§2)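 Asexual blood-stage P. falciparum cultured in human erythrocytes; growth measured by HRP2 double-site sandwich ELISA. IC50 values are the mean of two independent double determinations.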

Escherichia coli [11] = assay: Antimicrobial activity against Escherichia coli ATCC BAA 2469 incubated for 18 hrs by microbroth dilution assay; type: functional; conditions: ATCC BAA 2469, 18 h
[12] = Selectivity index, ratio of IC50 for human HeLa cells to IC50 for Plasmodium falciparum 3D7; type: toxicity; conditions: read-out: Ratio IC50; method in brief: as §1
Plasmodium falciparum [13] = assay: Antimalarial activity against asexual blood stages of Plasmodium falciparum Dd2 infected in human erythrocytes incubated for 3 days by ELISA; type: functional, organism-based; conditions: Dd2, 72 h; method in brief: as §2

Row | SMILES | MIC (Pseudomonas aeruginosa) [µM] | IC50 (HeLa) [µM] | MIC (Klebsiella pneumoniae [1]) [µM] | MIC (Escherichia coli [2]) [µM] | IC50 [3] [µM] | IC50 [4] [µM] | MIC (Acinetobacter baumannii [5]) [µM] | MIC (Acinetobacter baumannii [6]) [µM] | IC50 [7] [µM] | MIC [8] [µM] | MIC (Klebsiella pneumoniae [9]) [µM] | IC50 (Plasmodium falciparum [10]) [µM] | MIC (Escherichia coli [11]) [µM] | selectivity ratio [12] | IC50 (Plasmodium falciparum [13]) [µM]
1 | COc1cc(OC)cc(C(P(=O)(O)O)S(=O)(=O)CC(=O)NO)c1 (stereo not drawn) | > 100 | > 500 | > 100 | > 100 | 194 | 0.22 | > 100 | > 100 | 4.5 | > 100 | > 100 | 2.7 | > 100 |  | 
2 | CN(O)C(=O)CS(=O)(=O)C(c1ccccc1)P(=O)(O)O (stereo not drawn) |  |  |  |  | 115 | 7.6 |  |  | 36 |  |  | > 100 |  |  | 
3 | COc1cc(OC)cc(C(P(=O)(O)O)S(=O)(=O)CC(=O)N(C)O)c1 (stereo not drawn) |  | > 1000 |  |  | > 1000 | 3.7 |  |  | 80 |  |  | > 100 |  |  | 
4 | CN(O)C(=O)CS(=O)(=O)C(c1cc(F)cc(F)c1)P(=O)(O)O (stereo not drawn) | > 100 | > 1000 | > 100 | > 100 | 44 | 5.5 | > 100 | > 100 | 4.3 | > 100 | > 100 | 19 | > 100 |  | 
5 | Cc1ccc(C(P(=O)(O)O)S(=O)(=O)CC(=O)N(C)O)cc1 (stereo not drawn) | > 100 | > 50 | > 100 | > 100 | 143 | 8.5 | > 100 | > 100 | 36 | > 100 | > 100 | > 100 | > 100 |  | 
6 | CN(O)C(=O)CS(=O)(=O)C(c1ccc(Cl)c(Cl)c1)P(=O)(O)O (stereo not drawn) | > 100 | > 1000 | > 100 | > 100 | 21 | 1 | > 100 | > 100 | 11 | > 100 | > 100 | > 100 | > 100 |  | 
7 | CN(O)C(=O)CS(=O)(=O)C(c1cccc2ccccc12)P(=O)(O)O (stereo not drawn) | > 100 | > 1000 | > 100 | > 100 | 621 | 823 | > 100 | > 100 | 15 | > 100 | > 100 | > 100 | > 100 |  | 
8 | Cc1ccc(C(P(=O)(O)O)S(=O)(=O)CC(=O)NO)cc1 (stereo not drawn) |  |  |  |  | > 1000 | 65 |  |  | 64 |  |  | > 100 |  |  | 
9 | CN(O)C(=O)CSC(c1ccc(Cl)c(Cl)c1)P(=O)(O)O (racemic) | > 100 |  | > 100 | > 100 |  |  | > 100 | > 100 |  | > 100 | > 100 |  | > 100 |  | 
10 | CN(O)C(=O)CSC(c1cccc2ccccc12)P(=O)(O)O (racemic) | > 100 |  | > 100 | > 100 |  |  | > 100 | > 100 |  | > 100 | > 100 |  | > 100 |  | 
11 | Cc1ccc(C(SCC(=O)N(C)O)P(=O)(O)O)cc1 (racemic) | > 100 |  | > 100 | > 100 |  |  | > 100 | > 100 |  | > 100 | > 100 |  | > 100 |  | 
12 | Cc1ccc(C(SCC(=O)NO)P(=O)(O)O)cc1 (racemic) | > 100 | > 1000 | > 100 | > 100 | 8.2 | 0.032 | > 100 | > 100 | 0.29 | > 100 | > 100 | 6.5 | > 100 | > 150 | 8
13 | COc1cc(OC)cc(C(SCC(=O)NO)P(=O)(O)O)c1 (racemic) | > 100 | > 1000 | > 100 | > 100 | 44 | 0.024 | > 100 | > 100 | 0.68 | > 100 | > 100 | 0.33 | > 100 | > 3000 | 0.27
14 | O=C(CSC(c1cc(F)cc(F)c1)P(=O)(O)O)NO (racemic) | > 100 | > 1000 | > 100 | > 100 | 0.32 | 0.011 | > 100 | > 100 | 0.013 | > 100 | > 100 | 1.2 | > 100 | > 810 | 0.87
15 | CN(O)C(=O)CSC(c1cc(F)cc(F)c1)P(=O)(O)O (racemic) | > 100 | > 1000 | > 100 | > 100 | 0.11 | 0.013 | > 100 | > 100 | 0.018 | > 100 | > 100 | 0.15 | > 100 | > 6700 | 0.13
16 | COc1cc(OC)cc(C(SCC(=O)N(C)O)P(=O)(O)O)c1 (racemic) | > 100 | > 1000 | > 100 | > 100 | 4.4 | 0.02 | > 100 | > 100 | 0.16 | > 100 | > 100 | 0.16 | > 100 | > 6400 | 0.18
17 | O=CN(O)CCCP(=O)(O)O [FOSMIDOMYCIN SODIUM] |  |  |  |  |  |  |  |  | 0.22 |  |  |  |  |  | 
